The source made the active and inactive calls. The calls are words filed in the database; no cut-off is given here.
Legend:
Type in all cases: cell-based
[1] = target: T1, Ectonucleoside triphosphate diphosphohydrolase 1 (Homo sapiens) (UniProt P49961); assay: Activity of human NTPDase 1 expressed in human 293T cells assessed as drug hydrolysis at 100 uM after 20 mins relative to ATP; parameters: scale not given: the % may be the effect or the level left
T1 sequence (whole entry): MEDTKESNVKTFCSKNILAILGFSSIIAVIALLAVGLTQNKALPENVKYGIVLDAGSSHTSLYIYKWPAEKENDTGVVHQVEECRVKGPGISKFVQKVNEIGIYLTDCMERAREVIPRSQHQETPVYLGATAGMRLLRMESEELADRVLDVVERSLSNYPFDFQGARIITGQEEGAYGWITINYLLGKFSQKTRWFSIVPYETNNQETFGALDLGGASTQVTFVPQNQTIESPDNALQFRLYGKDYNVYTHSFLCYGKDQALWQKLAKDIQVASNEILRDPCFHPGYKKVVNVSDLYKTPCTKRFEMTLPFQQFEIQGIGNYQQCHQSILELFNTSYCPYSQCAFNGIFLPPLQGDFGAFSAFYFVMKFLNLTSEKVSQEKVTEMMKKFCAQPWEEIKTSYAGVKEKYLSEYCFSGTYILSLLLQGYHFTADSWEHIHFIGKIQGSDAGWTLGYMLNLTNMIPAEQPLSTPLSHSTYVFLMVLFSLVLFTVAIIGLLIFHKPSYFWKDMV
Procedure, shortened: (§1)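 Human NTPDase1, 2, 3 or 8 in crude extracts of transfected 293T cells, pre-incubated 3 min at 37 °C in Tris-Ringer buffer pH 7.4. […] Untransfected-cell extract activity subtracted.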

[2] = target: T2, Ectonucleoside triphosphate diphosphohydrolase 3 (Homo sapiens) (UniProt O75355); assay: Activity of human NTPDase 3 expressed in human 293T cells assessed as drug hydrolysis at 100 uM after 20 mins relative to ATP; parameters: scale not given: the % may be the effect or the level left; procedure, shortened: as §1
T2 sequence (whole entry): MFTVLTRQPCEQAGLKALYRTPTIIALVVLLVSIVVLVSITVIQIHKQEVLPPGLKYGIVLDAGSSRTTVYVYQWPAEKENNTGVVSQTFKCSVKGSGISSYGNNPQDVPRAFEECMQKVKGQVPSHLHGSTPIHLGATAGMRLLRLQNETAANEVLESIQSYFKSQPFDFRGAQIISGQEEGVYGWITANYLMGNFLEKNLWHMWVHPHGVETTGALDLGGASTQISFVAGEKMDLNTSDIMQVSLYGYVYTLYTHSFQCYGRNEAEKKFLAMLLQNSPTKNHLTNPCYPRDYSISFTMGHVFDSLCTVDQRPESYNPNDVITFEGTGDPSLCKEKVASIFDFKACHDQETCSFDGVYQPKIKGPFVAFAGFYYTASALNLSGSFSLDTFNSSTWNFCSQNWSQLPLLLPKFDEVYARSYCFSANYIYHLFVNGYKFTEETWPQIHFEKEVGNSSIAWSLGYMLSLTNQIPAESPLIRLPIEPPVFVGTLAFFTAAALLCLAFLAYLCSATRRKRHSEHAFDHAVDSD

[3] = target: T3, Ectonucleotide pyrophosphatase/phosphodiesterase family member 3 (Homo sapiens) (UniProt O14638); assay: Activity of human NPP3 expressed in human 293T cells assessed as drug hydrolysis at 100 uM after 20 mins by reverse-phase HPLC relative to p-nitrophenyl-thymidine-5-monophosphate; parameters: scale not given: the % may be the effect or the level left
T3 sequence (whole entry): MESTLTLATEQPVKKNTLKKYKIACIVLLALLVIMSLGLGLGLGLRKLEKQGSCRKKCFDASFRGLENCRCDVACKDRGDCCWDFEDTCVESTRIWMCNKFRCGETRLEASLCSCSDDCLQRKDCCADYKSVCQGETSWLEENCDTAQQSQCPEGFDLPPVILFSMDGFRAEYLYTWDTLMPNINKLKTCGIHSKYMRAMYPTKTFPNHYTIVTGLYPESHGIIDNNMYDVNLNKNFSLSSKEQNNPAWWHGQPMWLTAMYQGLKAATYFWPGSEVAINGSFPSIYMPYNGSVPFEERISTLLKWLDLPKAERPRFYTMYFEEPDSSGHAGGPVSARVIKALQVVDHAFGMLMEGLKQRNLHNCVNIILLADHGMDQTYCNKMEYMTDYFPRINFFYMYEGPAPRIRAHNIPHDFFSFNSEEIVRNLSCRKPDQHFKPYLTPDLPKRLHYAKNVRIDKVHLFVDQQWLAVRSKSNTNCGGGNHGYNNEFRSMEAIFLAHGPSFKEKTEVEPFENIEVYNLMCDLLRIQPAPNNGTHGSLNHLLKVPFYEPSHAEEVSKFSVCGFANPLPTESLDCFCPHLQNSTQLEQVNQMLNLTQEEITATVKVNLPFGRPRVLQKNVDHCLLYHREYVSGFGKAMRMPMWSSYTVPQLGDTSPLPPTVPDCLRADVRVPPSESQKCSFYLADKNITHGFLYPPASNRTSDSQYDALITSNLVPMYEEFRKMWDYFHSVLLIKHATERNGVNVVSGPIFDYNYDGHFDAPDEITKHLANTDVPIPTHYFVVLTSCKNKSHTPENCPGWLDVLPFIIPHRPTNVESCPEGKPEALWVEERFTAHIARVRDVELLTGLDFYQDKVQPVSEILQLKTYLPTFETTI
Procedure, shortened: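 Crude extract of 293T cells transfected with human NPP1 or NPP3, pre-incubated 3 min at 37 °C in 1 mM CaCl2, 140 mM NaCl, 5 mM KCl, 50 mM Tris pH 8.5. Substrate at 100 µM final for 20 min, stopped in ice-cold perchloric acid and neutralized with KOH. Loss of analogue quantified by reverse-phase HPLC with ion-pair phosphate mobile phase pH 7.0. pnp-TMP (p-nitrophenol at 410 nm) served as the 100% reference.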

[4] = target: T4, Ectonucleoside triphosphate diphosphohydrolase 8 (Homo sapiens) (UniProt Q5MY95); assay: Inhibition of human NTPDase 8 expressed in human 293T cells
T4 sequence (whole entry): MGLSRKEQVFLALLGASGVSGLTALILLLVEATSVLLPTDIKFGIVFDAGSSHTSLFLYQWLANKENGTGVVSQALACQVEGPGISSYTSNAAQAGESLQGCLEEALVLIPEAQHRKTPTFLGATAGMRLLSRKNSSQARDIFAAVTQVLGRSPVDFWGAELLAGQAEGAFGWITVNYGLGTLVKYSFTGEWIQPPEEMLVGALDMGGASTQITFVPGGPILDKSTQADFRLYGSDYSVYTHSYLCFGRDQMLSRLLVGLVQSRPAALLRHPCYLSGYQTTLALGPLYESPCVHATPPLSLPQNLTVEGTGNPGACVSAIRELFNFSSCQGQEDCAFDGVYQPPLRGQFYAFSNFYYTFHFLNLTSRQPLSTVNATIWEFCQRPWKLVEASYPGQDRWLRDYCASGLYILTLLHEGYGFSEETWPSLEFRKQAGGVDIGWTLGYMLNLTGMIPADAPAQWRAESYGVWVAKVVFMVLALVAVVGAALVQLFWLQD

CSc1nc(N)c2ncn([C@@H]3O[C@H](COP(=O)(O)OP(=O)(O)CP(=O)(O)O)[C@@H](O)[C@H]3O)c2n1
Activity [1]: 8% | Activity [2]: 7% | Activity [3]: 10% | Activity [4]: inactive

BP(=O)(OC[C@H]1O[C@@H](n2cnc3c(N)ncnc32)[C@H](O)[C@@H]1O)OP(=O)(O)CP(=O)(O)O (stereo not given in full)
Activity [1]: 1% | Activity [2]: 0% | Activity [3]: 0% | Activity [4]: inactive

BP(=O)(OC[C@H]1O[C@@H](n2cnc3c(N)nc(SC)nc32)[C@H](O)[C@@H]1O)OP(=O)(O)CP(=O)(O)O (single isomer, unassigned; diastereomer A)
Activity [1]: < 1% | Activity [2]: 2% | Activity [3]: 9.9% | Activity [4]: inactive

BP(=O)(OC[C@H]1O[C@@H](n2cnc3c(N)nc(SC)nc32)[C@H](O)[C@@H]1O)OP(=O)(O)CP(=O)(O)O (single isomer, unassigned; diastereomer B)
Activity [1]: < 1% | Activity [2]: 2% | Activity [3]: 0% | Activity [4]: inactive

BP(=O)(OC[C@H]1O[C@@H](n2cnc3c(N)ncnc32)[C@H](O)[C@@H]1O)OP(=O)(O)CP(=O)(O)O (single isomer, unassigned; diastereomer B)
Activity [1]: 0% | Activity [2]: 6% | Activity [3]: 3% | Activity [4]: inactive
